Rows were chosen to be rich in hits. Some 2.5% of all compounds tested hit in one or more screens of this group.
NS3 helicase inh – blocks Hepatitis C virus NS3 helicase unwinding. NS3 helicase DNA unwinding, Cy5 molecular beacon fluorescence. inhibition, % at 10.9 µM. actives 0.56% (n = 290,000). AID 1800;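 active = inhibition above the mean of all tested compounds plus 3 SD, set per campaign, cut at about 35% in these data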
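test system = hepatitis C virus NS3 helicase domain fragment enzyme | reagent = annealed dual-labelled DNA beacon duplex, ATP-started | times = 1 h at 25 °C | detection = Cy5 fluorescence, 0 and 60 min reads | read-out basis = percent inhibition from t60/t0 fluorescence ratio | control set = DMSO and thioflavine S | replication = one well per compound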
MBD2 inh – blocks human MBD2 binding to methylated DNA; TR-FRET, MBD2 binding to methylated oligonucleotide; Q9UBB5; inhibition, % at 4.4 µM; actives 0.31% (n = 370,000); in the data active = inhibition above about 13%
SUMO1-SIM PPI – alters human SUMO1 binding to SIM partners | SUMO1 binding to a labelled peptide, TR-FRET, 1 h | actives 0.33% (n = 360,000) | inhibition, % at 20 µM; in the data active = inhibition above about 37%
DSG3 Ab inh – blocks pemphigus antibody binding to human desmoglein-3. P32926. binding (percent of control), % at 10 µM. DSG3-coupled beads, scFv-anti-DSG3-GFP binding, flow cytometry; active compounds read low. actives 0.48% (n = 310,000). AID 588358;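 active = binding more than 3 SD below its plate's average and above zero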;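 note: hits lower antibody fragment binding to DSG3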
UHRF1 MBD2 ctr – blocks human UHRF1 binding to methylated DNA | UHRF1 binding to methylated oligo, TR-FRET | inhibition, % at 4.4 µM | actives 0.75% (n = 370,000) | AID 687016; in the data active = inhibition above about 21%;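 note: UHRF1 SRA domain binding a hemimethylated CpG hairpin DNA probe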
DNMT1 block – DNMT1 (human) enzyme inhibition; P26358; DNMT1 molecular beacon, Hinp1I cleavage, fluorescence; inhibition (reported as % activation of signal), % at 10 µM; actives 0.83% (n = 360,000); AID 588458; in the data active = inhibition above about 50%
Beacon interf DR – shows spectral interference in the DNMT1 beacon assay | IC50, µM | AID 602382 | shares compounds with DNMT1 block | 200 tested, under 10 active | molecular beacon fluorescence, spectral interference counter-screen; call rule not given here
DNMT1 confirm – confirmation of human DNMT1 inhibitors. shares compounds with DNMT1 block. DNMT1 molecular beacon HinP1I cleavage, fluorescence. inhibition, % at 10 µM. actives 8% (n = 2,300). AID 602385;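 active = average inhibition of at least 30% in the single-concentration confirmation test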
Beacon interf – beacon fluorescence artifact counter-screen | shares compounds with DNMT1 block | DNMT1 molecular beacon spectral interference counterscreen, fluorescence 485/520 | activation (fluorescence interference), % at 10 µM | actives 1% (n = 2,300);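 active = activation of at least 30% at 10 µM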;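 note: DNMT1 catalytic domain with a HinP1I cleavage step and a FAM/dabcyl DNA beacon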
Numbers stand for hits.

What do the screens show for `CCCCCn1c(=O)c(C(=O)Nc2ccccn2)c(O)c2ccccc21`?
NS3 helicase inh: inactive; MBD2 inh: inactive; SUMO1-SIM PPI: inactive; DSG3 Ab inh: inactive; UHRF1 MBD2 ctr: inactive; DNMT1 block: inactive

What do the screens show for `CN(C)[C@@H]1C(=O)C(C(N)=O)=C(O)[C@@]2(O)C(=O)C3=C(O)c4c(O)ccc(Cl)c4[C@@](C)(O)C3C[C@@H]12` (stereo partly specified)?
NS3 helicase inh: inactive; MBD2 inh: inactive; SUMO1-SIM PPI: inactive; DSG3 Ab inh: inactive; UHRF1 MBD2 ctr: inactive; DNMT1 block: 56; DNMT1 confirm: inactive; Beacon interf: inactive

How did CCCCCCn1c(=O)c(C(=O)Nc2ncccc2O)c(O)c2ccccc21 do in these assays?
NS3 helicase inh: inactive; MBD2 inh: inactive; SUMO1-SIM PPI: inactive; DSG3 Ab inh: inactive; UHRF1 MBD2 ctr: inactive; DNMT1 block: 70; DNMT1 confirm: inactive; Beacon interf: inactive

What do the screens show for `CN1C(=O)NC(=O)/C(=C\c2ccc([N+](=O)[O-])o2)C1=O`?
NS3 helicase inh: inactive; SUMO1-SIM PPI: inactive; DSG3 Ab inh: inactive; DNMT1 block: 101; Beacon interf DR: inactive; DNMT1 confirm: 112; Beacon interf: inactive

Results for COCCNC(=O)c1c(N)n(Cc2ccco2)c2nc3ccccc3nc12 ?
NS3 helicase inh: inactive; MBD2 inh: inactive; SUMO1-SIM PPI: inactive; DSG3 Ab inh: inactive; UHRF1 MBD2 ctr: inactive; DNMT1 block: inactive

How did C=CCNC(=O)c1c(N)n(Cc2ccco2)c2nc3ccccc3nc12 do in these assays?
NS3 helicase inh: inactive; MBD2 inh: inactive; SUMO1-SIM PPI: inactive; DSG3 Ab inh: inactive; UHRF1 MBD2 ctr: inactive; DNMT1 block: 102; DNMT1 confirm: inactive; Beacon interf: inactive

How did COC(=O)C1=C(c2ccc(C(C)=O)cc2)C[C@@H]2CC[C@H]1N2C(=O)N1CCC(O)CC1 do in these assays?
MBD2 inh: inactive; SUMO1-SIM PPI: inactive; DSG3 Ab inh: inactive; UHRF1 MBD2 ctr: inactive; DNMT1 block: inactive

Results for N#CC(C#N)=C(N)c1cccnc1 ?
NS3 helicase inh: inactive; MBD2 inh: inactive; SUMO1-SIM PPI: inactive; DSG3 Ab inh: inactive; UHRF1 MBD2 ctr: inactive; DNMT1 block: 62; DNMT1 confirm: inactive; Beacon interf: inactive

Results for CCCCOC(=O)C1=C(N)OC2=C(C(=O)CCC2)[C@]12C(=O)Nc1ccccc12 ?
NS3 helicase inh: inactive; MBD2 inh: inactive; SUMO1-SIM PPI: inactive; DSG3 Ab inh: inactive; UHRF1 MBD2 ctr: inactive; DNMT1 block: inactive

How did Cc1cccc(N2C(=O)NC(=O)/C(=C\c3cc(C)n(-c4sc5c(c4C#N)CCCC5)c3C)C2=O)c1C do in these assays?
NS3 helicase inh: inactive; MBD2 inh: inactive; SUMO1-SIM PPI: 54; DSG3 Ab inh: inactive; UHRF1 MBD2 ctr: inactive; DNMT1 block: 71; DNMT1 confirm: inactive; Beacon interf: inactive

What do the screens show for `Cc1cc(/C=C2\C(=O)NC(=O)N(c3ccccc3F)C2=O)c(C)n1-c1cc(C(=O)O)cc(C(=O)O)c1`?
NS3 helicase inh: inactive; MBD2 inh: inactive; SUMO1-SIM PPI: inactive; DSG3 Ab inh: inactive; UHRF1 MBD2 ctr: 52; DNMT1 block: 87; Beacon interf DR: inactive; DNMT1 confirm: inactive; Beacon interf: inactive

What do the screens show for `CC(=O)Nc1ccc(OC(=O)c2ccccc2N)cc1`?
NS3 helicase inh: inactive; MBD2 inh: inactive; SUMO1-SIM PPI: inactive; DSG3 Ab inh: inactive; UHRF1 MBD2 ctr: inactive; DNMT1 block: inactive

What do the screens show for `CSC1=NP(=S)(SC)N2CCCC2=C1C#N` (stereo unspecified)?
NS3 helicase inh: inactive; MBD2 inh: inactive; SUMO1-SIM PPI: inactive; UHRF1 MBD2 ctr: inactive; DNMT1 block: inactive

What do the screens show for `O=C1NC(=O)C(=Cc2ccc(SC3CCCCC3)o2)C(=O)N1`?
NS3 helicase inh: inactive; MBD2 inh: inactive; SUMO1-SIM PPI: inactive; DSG3 Ab inh: inactive; UHRF1 MBD2 ctr: inactive; DNMT1 block: 86; DNMT1 confirm: inactive; Beacon interf: inactive

Screens: PubChem, several laboratories
